Experimental data from ChEMBL document CHEMBL1125883, “Thromboxane receptor antagonism combined with thromboxane synthase inhibition. 1. (+/-)-(3-pyridinylbicycloheptyl)alkanoic acids” (J Med Chem, 1991).

Key:
Thromboxane-A synthase [1] = target: T1, Thromboxane-A synthase (Homo sapiens, UniProt P24557); test: In vitro inhibition of thromboxane synthase using [14C]arachidonic acid
T1 sequence (P24557 whole entry): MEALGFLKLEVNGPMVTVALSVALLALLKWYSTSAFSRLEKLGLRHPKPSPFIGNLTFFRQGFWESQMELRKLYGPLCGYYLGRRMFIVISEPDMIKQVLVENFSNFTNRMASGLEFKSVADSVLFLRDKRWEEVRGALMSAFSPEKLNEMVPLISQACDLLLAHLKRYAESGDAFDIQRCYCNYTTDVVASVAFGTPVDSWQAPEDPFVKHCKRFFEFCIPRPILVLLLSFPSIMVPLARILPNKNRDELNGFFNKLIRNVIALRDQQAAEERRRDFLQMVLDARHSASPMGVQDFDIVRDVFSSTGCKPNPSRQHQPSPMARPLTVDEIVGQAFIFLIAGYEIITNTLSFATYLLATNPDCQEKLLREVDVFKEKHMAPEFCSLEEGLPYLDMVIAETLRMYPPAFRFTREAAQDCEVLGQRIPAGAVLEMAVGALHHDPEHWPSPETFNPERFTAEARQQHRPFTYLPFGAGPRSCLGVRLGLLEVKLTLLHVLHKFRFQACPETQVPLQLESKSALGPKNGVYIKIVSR
Summary of the method: (§1)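 Human platelet microsomal preparation incubated with [14C]arachidonic acid; thromboxane synthase activity read as TxB2 formation; IC50 determined.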

Homo sapiens [2] = species on record: Homo sapiens; test: In vitro inhibition of U 46619 induced aggregation of washed human platelets; type: functional
Canis familiaris = species on record: Canis familiaris; test: In vitro inhibition of U 46619 induced contraction of dog saphenous vein; type: functional; settings: Canis lupus familiaris, read-out: pA2 (converted)
Summary of the method: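 Dog saphenous vein rings 2-3 mm in modified Krebs buffer with 1.0 μM indomethacin, 95% O2/5% CO2, 37 °C, 2.0 g preload, isometric tension.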

Homo sapiens [3] = species on record: Homo sapiens; test: In vitro inhibition of U 46619 induced aggregation of human PRP; type: functional, organism-based
Thromboxane-A synthase [4] = target: T1, Thromboxane-A synthase; test: In vitro inhibition of Thromboxane synthase using [14C]arachidonic acid […]; summary of the method: as §1

SMILES	IC50 (Thromboxane-A synthase [1]) [nM]	IC50 (Homo sapiens [2]) [nM]	IC50 (Homo sapiens [3]) [nM]	IC50 (Thromboxane-A synthase [4]) [nM]	Kb (Canis familiaris) [nM]
O=C(O)CCCCCC[C@@H]1C2CCC(C2)C1c1cccnc1 (some centres not stated)	125	9770			
O=C(O)CCCCCC[C@@H]1C2CCC(C2)[C@@H]1c1cccnc1 (some centres not stated)	54	7250			
O=C(O)CC/C=C\C[C@@]1(c2cccnc2)C2CCC(C2)[C@H]1CNS(=O)(=O)c1ccc(Cl)cc1 (some centres not stated)	340	30	10800		3.24
O=C(O)CCCCO/N=C(/c1cccnc1)c1cccc(C(F)(F)F)c1 [RIDOGREL]		1280	2830	3	447

The next lines start with results.

IC50 (Thromboxane-A synthase [1]) [nM]	IC50 (Homo sapiens [2]) [nM]	IC50 (Homo sapiens [3]) [nM]	IC50 (Thromboxane-A synthase [4]) [nM]	SMILES	Kb (Canis familiaris) [nM]
7	13000			O=C(O)CCCCCC[C@H]1C2CCC(C2)[C@H]1c1cccnc1 (some centres not stated)	
790	1500			O=C(O)CCC/C=C\C[C@@H]1C2CCC(C2)[C@@]1(CCCCCc1ccccc1)c1cccnc1 (some centres not stated)	
			165	O=C(O)CCCC/C=C\C[C@@H]1C2CCC(C2)C1c1cccnc1 (some centres not stated)	
